49 molecules from ChEMBL document CHEMBL1287787, “Design and synthesis of disubstituted thiophene and thiazole based inhibitors of JNK” (Bioorg Med Chem Lett, 2010) can be followed below.

Series [1] deals with Mitogen-activated protein kinase 8 (Homo sapiens, UniProt P45983). The experiment in a line: Inhibition of recombinant JNK1 after 60 mins by TR-FRET assay.
Series [2] concerns the target Mitogen-activated protein kinase 9 (Homo sapiens, UniProt P45984). The experiment in a line: Inhibition of recombinant JNK2 after 60 mins by TR-FRET assay.
The target in series [3] is Mitogen-activated protein kinase 10 (Homo sapiens, UniProt P53779). Kind of series: Inhibition of recombinant JNK3 after 60 mins by TR-FRET assay.
Series [4] in a line: Metabolic stability in mouse liver microsomes assessed as compound remaining after 30 mins. It is filed as ADME, Microsome. Conditions: read-out: Stability. An outline of the steps: (§1)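 Test compound incubated with mouse or human liver microsomes for 30 min. Read-out is the percent of parent compound remaining at the end of the incubation.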
A short description of series [5]: Metabolic stability in human liver microsomes assessed as compound remaining after 30 mins. It is filed as ADME, Microsome. Conditions: read-out: Stability. In short, it runs like this:
as §1

For series [6], the system named is MDR1. Kind of series: Permeability from apical to basolateral side of MDCK cells expressing MDR1 after 120 mins. Conditions: dog, read-out: permeability. The series is classed as ADME, cell-based, Canis lupus familiaris.
In series [7] the target is Mitogen-activated protein kinase 1 (Homo sapiens, UniProt P28482). The experiment in a line: Inhibition of recombinant Erk2 after 60 mins by TR-FRET assay.
The target in series [8] is Mitogen-activated protein kinase 14 (Homo sapiens, UniProt Q16539). The experiment in a line: Inhibition of recombinant p38alpha after 60 mins by TR-FRET assay.
Mitogen-activated protein kinase 14, sequence (Q16539 whole entry): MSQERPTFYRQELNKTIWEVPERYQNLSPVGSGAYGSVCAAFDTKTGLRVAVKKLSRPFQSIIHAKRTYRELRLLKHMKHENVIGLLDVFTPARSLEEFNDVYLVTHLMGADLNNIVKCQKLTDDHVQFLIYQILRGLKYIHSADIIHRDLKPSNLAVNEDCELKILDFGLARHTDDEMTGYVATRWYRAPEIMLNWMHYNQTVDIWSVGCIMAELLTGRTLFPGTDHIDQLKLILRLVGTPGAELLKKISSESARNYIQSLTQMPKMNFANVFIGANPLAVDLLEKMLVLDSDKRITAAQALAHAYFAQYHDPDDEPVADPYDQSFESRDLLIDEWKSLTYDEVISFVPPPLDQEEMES

Mitogen-activated protein kinase 9, sequence (P45984 whole entry): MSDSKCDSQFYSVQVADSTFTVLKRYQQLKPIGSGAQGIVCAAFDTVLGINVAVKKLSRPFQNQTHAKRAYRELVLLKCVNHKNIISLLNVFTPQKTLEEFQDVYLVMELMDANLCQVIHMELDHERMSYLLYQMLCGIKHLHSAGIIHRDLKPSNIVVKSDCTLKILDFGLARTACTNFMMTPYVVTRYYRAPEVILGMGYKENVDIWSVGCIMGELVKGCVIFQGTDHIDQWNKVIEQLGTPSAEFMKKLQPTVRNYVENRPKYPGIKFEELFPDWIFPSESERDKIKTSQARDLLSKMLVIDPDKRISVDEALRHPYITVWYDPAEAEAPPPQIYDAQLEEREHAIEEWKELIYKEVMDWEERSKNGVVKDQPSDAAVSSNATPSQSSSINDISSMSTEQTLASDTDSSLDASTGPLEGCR
Mitogen-activated protein kinase 8, sequence (P45983 whole entry): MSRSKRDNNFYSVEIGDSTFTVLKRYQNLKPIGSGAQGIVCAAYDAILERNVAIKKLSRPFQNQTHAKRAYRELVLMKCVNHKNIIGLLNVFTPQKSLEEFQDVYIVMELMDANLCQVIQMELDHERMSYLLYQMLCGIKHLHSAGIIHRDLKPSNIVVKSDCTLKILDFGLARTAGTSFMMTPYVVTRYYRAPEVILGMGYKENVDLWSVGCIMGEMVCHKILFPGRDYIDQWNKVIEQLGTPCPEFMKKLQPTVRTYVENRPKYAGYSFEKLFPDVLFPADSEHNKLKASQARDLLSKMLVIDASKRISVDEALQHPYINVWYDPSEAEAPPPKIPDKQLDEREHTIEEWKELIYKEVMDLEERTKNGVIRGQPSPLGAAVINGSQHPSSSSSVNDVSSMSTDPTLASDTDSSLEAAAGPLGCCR
Mitogen-activated protein kinase 1, sequence (P28482 whole entry): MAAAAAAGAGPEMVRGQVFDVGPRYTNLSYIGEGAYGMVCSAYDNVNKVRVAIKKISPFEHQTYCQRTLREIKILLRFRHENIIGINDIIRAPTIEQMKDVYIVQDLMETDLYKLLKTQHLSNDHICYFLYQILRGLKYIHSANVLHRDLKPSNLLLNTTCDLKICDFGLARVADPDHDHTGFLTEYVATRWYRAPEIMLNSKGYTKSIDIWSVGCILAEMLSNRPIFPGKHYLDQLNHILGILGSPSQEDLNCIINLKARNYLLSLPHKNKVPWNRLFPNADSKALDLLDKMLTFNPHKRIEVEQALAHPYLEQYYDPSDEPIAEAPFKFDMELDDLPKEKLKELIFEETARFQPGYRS
Mitogen-activated protein kinase 10, sequence (P53779 whole entry): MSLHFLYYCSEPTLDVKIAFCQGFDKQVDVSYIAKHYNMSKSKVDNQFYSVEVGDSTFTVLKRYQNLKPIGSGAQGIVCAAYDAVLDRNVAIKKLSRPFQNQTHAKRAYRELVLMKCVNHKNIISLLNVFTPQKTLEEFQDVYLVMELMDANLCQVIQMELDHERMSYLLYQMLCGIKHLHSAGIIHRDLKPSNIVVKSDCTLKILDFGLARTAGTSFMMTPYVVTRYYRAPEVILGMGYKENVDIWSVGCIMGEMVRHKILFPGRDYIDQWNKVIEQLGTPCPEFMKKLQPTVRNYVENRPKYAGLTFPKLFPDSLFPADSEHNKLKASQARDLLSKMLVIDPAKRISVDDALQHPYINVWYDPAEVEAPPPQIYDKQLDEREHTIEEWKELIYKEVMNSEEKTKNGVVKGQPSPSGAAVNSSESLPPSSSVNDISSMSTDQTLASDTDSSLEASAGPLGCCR

For the molecule `O=C(Cc1cccc2ccccc12)Nc1ccsc1-c1ncn[nH]1`, the half-inhibitory concentration (IC50) in series [1] was determined as 0.53 µM; in series [2], 3 µM; in series [3], 0.92 µM. The figures for the remaining at 0.5 h in series [4] and in series [5] were 1% and 11%, respectively.
Regarding `CC(C)OC(=O)c1sccc1NC(=O)Cc1ccccc1`, the IC50 turned out to be 0.5 µM in series [1], 47.7 µM in series [2] and 1.4 µM in series [3].
Take `O=C(Cc1ccccc1)Nc1ccsc1CO`: the 50% inhibitory concentration (IC50) in series [3] is more than 50 µM.
On to `COC(=O)c1cscc1NC(=O)Cc1cccc2ccccc12`, for which the IC50 was found to be 0.89 µM in series [1], 9.9 µM in series [2] and 0.9 µM in series [3].
The matching figures for `COC(=O)c1sccc1NC(=O)Cc1ccc2ccccc2c1`: 0.6 µM, more than 50 µM and 3.9 µM.
The matching figures for `Cc1ccncc1NC(=O)Cc1cccc2ccccc12`: more than 50 µM, more than 50 µM and more than 50 µM.
In the case of `COc1ccc(CC(=O)Nc2ccsc2-c2ncco2)cc1`, the IC50 in series [2] was found to be 11.9 µM. For the same molecule, the remaining at 0.5 h in series [4] was found to be 9%; in series [5] it was 14%.
`Cc1cc(-c2sccc2NC(=O)Cc2cccc3ccccc23)n[nH]1`: the half-maximal inhibitory concentration (IC50) in series [2] is 1.5 µM. The remaining at 0.5 h in series [4] came out at 1%; in series [5], 2%.
As to `COC(=O)c1sccc1NC(=O)Cc1ccncc1`, the IC50 was 6.6 µM in series [1], more than 50 µM in series [2] and 17.2 µM in series [3].
`CCOC(=O)c1c(C)nsc1NC(=O)Cc1cccc2ccccc12`: the IC50 in series [1], in series [2] and in series [3] was more than 50 µM throughout.
For `COC(=O)c1nonc1NC(=O)Cc1cccc2ccccc12`, the IC50 in series [1], in series [2] and in series [3] was more than 50 µM in each case.
Turning to `COc1ccc(CC(=O)Nc2ccsc2N2CCOC2=O)cc1`, the concentration for half-maximal inhibition (IC50) was more than 50 µM in series [1], more than 50 µM in series [2] and 37 µM in series [3]. For the same molecule, the remaining at 0.5 h in series [4] is 26%; in series [5], 83%. In addition, in series [6], the Papp A→B at 2 h turned out to be 26 ×10⁻⁶ cm/s.
For `COC(=O)c1sccc1NC(=O)Cc1ccccc1`, the IC50 turned out to be 0.7 µM in series [1], 22.8 µM in series [2] and 2.7 µM in series [3].
Consider `COc1ccc(CC(=O)Nc2ccsc2-n2nccn2)cc1`, for which the IC50 in series [1] stood at 0.83 µM; in series [2], 5 µM; in series [3], 1.5 µM. For the same molecule, the results for the remaining at 0.5 h in series [4] and in series [5] were 1% and 0%, respectively. Also, in series [6], the Papp A→B at 2 h was determined as 15 ×10⁻⁶ cm/s.
Turning to `COC(=O)c1sccc1NC(=O)Cc1cccc2ncccc12`, the concentration for half-maximal inhibition (IC50) was 0.3 µM in series [1], 3 µM in series [2] and 0.61 µM in series [3].
Turning to `Cc1nnc(-c2sccc2NC(=O)Cc2cccc3ccccc23)o1`, the IC50 in series [1] amounted to 1.8 µM; in series [2], 16.3 µM; in series [3] it was 2.1 µM. Moreover, the values for the remaining at 0.5 h in series [4] and in series [5] were 0% and 4%, respectively.
`COc1ccc(CC(=O)Nc2ccsc2-c2cnccn2)cc1`: the IC50 is 1.1 µM in series [1]; 5.7 µM in series [2]; 1.5 µM in series [3]; more than 50 µM in series [7]; more than 50 µM in series [8]. Also, the remaining at 0.5 h in series [4] and in series [5] was 0% in each case. In addition, in series [6], the Papp A→B at 2 h turned out to be 22.2 ×10⁻⁶ cm/s.
For the molecule `C/C(=N/O)c1sccc1NC(=O)Cc1ccccc1`, the IC50 in series [3] is 29 µM.
As to `Cn1ccc(-c2sccc2NC(=O)Cc2cccc3ccccc23)n1`, the figures for the IC50 in series [1], in series [2] and in series [3] were 24.1 µM, more than 50 µM and 42.5 µM, respectively. The remaining at 0.5 h in series [4] and in series [5] was 0% in each case.
In the case of `CCOC(=O)c1sccc1NC(=O)Cc1ccccc1`, the IC50 in series [1] stood at 0.3 µM; in series [2], 46.6 µM; in series [3], 0.7 µM.
For the molecule `Cc1nccnc1NC(=O)Cc1cccc2ccccc12`, the concentration for half-maximal inhibition (IC50) in series [2] and in series [3] was more than 50 µM each time.
In the case of `CC(=O)c1sccc1NC(=O)Cc1ccccc1`, the concentration for half-maximal inhibition (IC50) was 6.3 µM in series [1], more than 50 µM in series [2] and 17 µM in series [3].
Regarding `O=C(Cc1cccc2ccccc12)Nc1ccsc1-c1cc[nH]n1`, the IC50 in series [2] is more than 50 µM. The results for the remaining at 0.5 h in series [4] and in series [5] were 0% and 5%, respectively.
As to `COC(=O)c1cccnc1NC(=O)Cc1cccc2ccccc12`, the IC50 in series [1], in series [2] and in series [3] was more than 50 µM in each case.
As to `COC(=O)c1sccc1NC(=O)Cc1cccc2ccccc12`, the half-inhibitory concentration (IC50) in series [1] was found to be 0.4 µM; in series [2], 14.6 µM; in series [3], 1.5 µM.
For `COC(=O)c1sccc1NC(=O)Cc1ccc(OC)cc1`, the half-maximal inhibitory concentration (IC50) in series [1] turned out to be 0.8 µM; in series [2], 14.1 µM; in series [3], 1 µM.
As to `COC(=O)c1n[nH]cc1NC(=O)Cc1cccc2ccccc12`, the IC50 in series [1] is 2.1 µM; in series [2], 26.7 µM; in series [3], 5.4 µM; in series [7], more than 50 µM; in series [8], more than 50 µM.
Consider `COc1ccc(CC(=O)Nc2ccsc2-c2c[nH]c(C)n2)cc1`, for which the IC50 in series [1] was 23.4 µM; in series [2] it was more than 50 µM; in series [3], 27 µM; in series [7], more than 50 µM; in series [8] it was more than 50 µM. Moreover, the figures for the remaining at 0.5 h in series [4] and in series [5] were 0% and 17%, respectively. Further, in series [6], the Papp A→B at 2 h came to 33.8 ×10⁻⁶ cm/s.
On to `COC(=O)c1sccc1NC(=O)Cc1cccc2cnccc12`, for which the IC50 in series [1] was 0.27 µM; in series [2], 3.1 µM; in series [3], 0.61 µM; in series [7], more than 50 µM; in series [8] it was more than 50 µM.
For the molecule `COC(=O)c1sccc1NC(=O)Cc1ccc(-c2ccncc2)cc1`, the values for the half-inhibitory concentration (IC50) in series [1], in series [2] and in series [3] were 0.46 µM, more than 50 µM and 0.69 µM, respectively.
For the molecule `COC(=O)c1scnc1NC(=O)Cc1cccc2ccccc12`, the IC50 in series [1], in series [2] and in series [3] was more than 50 µM throughout.
In the case of `COC(=O)c1nnsc1NC(=O)Cc1cccc2ccccc12`, the IC50 in series [1], in series [2] and in series [3] was more than 50 µM throughout.
Consider `Cc1nc(-c2sccc2NC(=O)Cc2cccc3ccccc23)n(C)n1`, for which the results for the IC50 in series [1], in series [2] and in series [3] were 30.3 µM, more than 50 µM and 31.5 µM, respectively. Further, the remaining at 0.5 h in series [4] and in series [5] was 1% throughout.
For the molecule `COCCNC(=O)c1sccc1NC(=O)Cc1ccccc1`, the IC50 in series [1] was 2.3 µM; in series [2] it was more than 50 µM; in series [3], 3.8 µM.
As for `COc1ccc(CC(=O)Nc2ccsc2-c2nc(N)n[nH]2)cc1`, the half-maximal inhibitory concentration (IC50) was 8.7 µM in series [2], more than 50 µM in series [7] and more than 50 µM in series [8]. Further, the remaining at 0.5 h came out at 44% in series [4] and 87% in series [5]. Moreover, the Papp A→B at 2 h in series [6] is 24.3 ×10⁻⁶ cm/s.
Take `O=C(Cc1cccc2ccccc12)Nc1ccsc1-n1ccnc1`: the half-maximal inhibitory concentration (IC50) in series [1] was 26.9 µM; in series [2] it was more than 50 µM; in series [3], 9 µM. Further, the remaining at 0.5 h was 0% in series [4] and 17% in series [5].
Turning to `COC(=O)c1cnccc1NC(=O)Cc1cccc2ccccc12`, the IC50 was 6.4 µM in series [1], 23.6 µM in series [2] and 6.5 µM in series [3].
The matching figures for `COC(=O)c1sccc1NC(=O)Cc1ccc(C(F)(F)F)cc1`: 2 µM, more than 50 µM and 6.9 µM.
In the case of `COCCN(C)C(=O)c1sccc1NC(=O)Cc1ccccc1`, the IC50 in series [2] and in series [3] was more than 50 µM in each case.
Turning to `NC(=O)c1sccc1NC(=O)Cc1ccccc1`, the values for the IC50 in series [1], in series [2] and in series [3] were 2.6 µM, more than 50 µM and 4.4 µM, respectively.
In the case of `COc1ccc(CC(=O)Nc2ccsc2-c2nc(C(F)(F)F)n[nH]2)cc1`, the IC50 is 3.4 µM in series [1]; 15 µM in series [2]; 5.9 µM in series [3]; more than 50 µM in series [7]; more than 50 µM in series [8]. Also, the remaining at 0.5 h amounted to 8% in series [4] and 71% in series [5].
As to `Cc1n[nH]c(-c2sccc2NC(=O)Cc2cccc3ccccc23)n1`, the results for the half-maximal inhibitory concentration (IC50) in series [1], in series [2] and in series [3] were 0.25 µM, 2.4 µM and 0.55 µM, respectively. Moreover, the remaining at 0.5 h in series [4] and in series [5] was 1% throughout.
On to `COC(=O)c1sccc1NC(=O)Cc1ccccc1-c1c[nH]nn1`, for which the IC50 in series [1] is 7 µM; in series [2], 35 µM; in series [3], 12.6 µM.
For `COC(=O)c1ccccc1NC(=O)Cc1cccc2ccccc12`, the IC50 in series [1] turned out to be 2.1 µM; in series [2], 13.1 µM; in series [3], 1.7 µM.
The matching figures for `COc1ccc(CC(=O)Nc2ccsc2-n2cncn2)cc1`: 43.6 µM, more than 50 µM and 45.6 µM.
Regarding `C=C(C)c1sccc1NC(=O)Cc1ccccc1`, in series [3], the 50% inhibitory concentration (IC50) was more than 50 µM.
Turning to `O=C(Cc1cccc2ccccc12)Nc1ccsc1-c1nnco1`, the IC50 in series [1] was 3.2 µM; in series [2] it was 27.1 µM; in series [3] it was 5.3 µM. The results for the remaining at 0.5 h in series [4] and in series [5] were 1% and 7%, respectively.
`COC(=O)c1sccc1NC(=O)Cc1cccs1`: the 50% inhibitory concentration (IC50) in series [2] came out at 21.4 µM.
On to `COC(=O)c1sccc1NC(=O)Cc1ccc(-n2ccnc2)cc1`, for which the half-inhibitory concentration (IC50) in series [1] was 1 µM; in series [2], more than 50 µM; in series [3] it was 1.6 µM.
